Measured values pooled from the literature.
Lines come from different studies, so protocols differ.
Observed: cell growth or viability

COc1cc(/C=N/n2c(C)nc3ccc(C)cc3c2=O)ccc1OCc1ccccc1 — viability (LoVo; LDH; 200 µg/mL, 24 h): 76.5%
CC(C)c1cc(C(=O)N2Cc3ccccc3C2)c(O)c2c1C=CC2 — IC50 (UMUC3; ATP luminescence; 72 h): 59400 nM
COc1ccc(-c2nc(NN=C3C(=O)Nc4ccc(Cl)cc43)c3ccccc3n2)cc1OC — inhibition (HT-29; 30 µM): 5.3%
COc1cc([C@@H]2c3cc4c(cc3[C@@H](O[C@@H]3O[C@@H]5CO[C@@H](C)O[C@H]5[C@H](O)[C@H]3O)[C@H]3COC(=O)[C@H]23)OCO4)cc(OC)c1O — IC50 (Caco-2; MTS; 72 h): 16500 nM
CC(C)c1cc(C(=O)N2Cc3ccccc3C2)c(O)c2c1C(=NO)CC2 — IC50 (UMUC3; ATP luminescence; 72 h): 51600 nM
C=CC(=O)Nc1cc(-n2c(=O)ccc3cnc4ccc(-c5ccc(NS(C)(=O)=O)cc5)cc4c32)ccc1C — GI50 (U2932; 48 h): 2150 nM
COc1cc(NCC(=O)Nn2c(C)nc3ccc(Cl)cc3c2=O)cc(OC)c1OC — viability (LoVo; LDH; 200 µg/mL, 24 h): 59.5%
COc1ccc(-c2nc(NN=C3C(=O)Nc4ccc(Br)cc43)c3ccccc3n2)cc1OC — inhibition (HT-29; 10 µM): 70.8%
C=CC(=O)N1CCC[C@@H](n2nc(-c3ccc(Oc4ccccc4)cc3)c3c(N)ncnc32)C1 — GI50 (U2932; 48 h): 5000 nM
COc1cccc(Oc2ccccc2NC(=O)CNC(=O)c2cccc3ccccc23)c1 — GI50 (TK-10; SRB; 48 h): 1580 nM
CC(C)C[C@H](NC(=O)[C@H](Cc1ccccc1)NC(=O)c1cnccn1)B(O)O — IC50 (NCI-H1581; ATP luminescence): 16 nM
Cc1cc(C)n(C(=S)[S][Au][PH](CCCCCC[PH]([Au][S]C(=S)n2nc(C)cc2C)(c2ccccc2)c2ccccc2)(c2ccccc2)c2ccccc2)n1 — GI50 (TK-10): 1210 nM
COc1ccc(-c2ccc(-c3ccc(C(=N)N)nc3)s2)cc1Cl — GI50 (TK-10): 1900 nM
COc1cc([C@@H]2c3cc4c(cc3[C@@H](O[C@@H]3O[C@@H]5CO[C@@H](C)O[C@H]5[C@H](O)[C@H]3O)[C@H]3COC(=O)[C@H]23)OCO4)cc(OC)c1O — IC50 (Caco-2; MTS; 48 h): 15300 nM
CC[C@@H]1C=CC(=O)O[C@@H]1C[C@@H](O)[C@H](C)[C@H](O)[C@@H](C)Cc1ccc(F)cc1 — GI50 (A2780; MTT; 48 h): 29.7 nM
COc1ccc2c(c1)C(=NNc1ncnc3cc(OC)c(OC)cc13)C(=O)N2 — inhibition (HT-29; 10 µM): 20.9%
CCN(CC)CCNC(=O)c1c(C)[nH]c(/C=C2\C(=O)Nc3ccc(F)cc32)c1C — inhibition (HT-29; 30 µM): 59.5%
CCc1ccc(/C=N/n2c(C)nc3ccc(C)cc3c2=O)s1 — viability (LoVo; LDH; 200 µg/mL, 24 h): 89.5%
